Legend:
Saccharomyces cerevisiae [1] = test: DNA damaging activity against RS322YK rad52 DNA repair gene deficient Saccharomyces cerevisiae mutant assessed as drug level required to produce 12 mm zone of inhibition after 48 hrs; format: functional
In short: (§1)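 Agar well-diffusion test on Saccharomyces cerevisiae strains differing in DNA-repair genes. Sample is placed in a 100 μl well and the plate is incubated 48 h at 37°. The value is the concentration in μg/ml that gives a 12 mm diameter inhibition zone around the well.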

Saccharomyces cerevisiae [2] = test: DNA damaging activity against RS167N rad6 DNA repair gene deficient Saccharomyces cerevisiae mutant assessed as drug level required to produce 12 mm zone of inhibition after 48 hrs; format: functional; in short: as §1
Saccharomyces cerevisiae [3] = test: DNA damaging activity against DNA repair gene deficient Saccharomyces cerevisiae mutant assessed as drug level required to produce 12 mm zone of inhibition after 48 hrs

| SMILES | IC12 (Saccharomyces cerevisiae [1]) [µg/mL] | IC12 (Saccharomyces cerevisiae [2]) [µg/mL] | IC12 (Saccharomyces cerevisiae [3]) [µg/mL] |
| --- | --- | --- | --- |
| C[C@@H]1CCCC2=CC(=O)[C@@H]3[C@@H](C3(C)C)[C@]21C [ARISTOLONE] | 390 | > 1000 | > 1000 |
| CC1(C)CCC[C@@]2(C)C1=CC(=O)C1=C2C(=O)OC1 | > 1000 | > 1000 | > 1000 |
| CC1(C)CCC[C@]2(C)C3=C(COC3=O)C(=O)C[C@@H]12 | > 1000 | > 1000 | > 1000 |
| C[C@@H]1[C@@H]2C[C@@]3(C)C(=O)c4ccoc4C[C@@]13C(=O)O2 [NORPINGUISANOLIDE] | > 1000 | > 1000 | > 1000 |
| CC1(C)CCC[C@]2(C)[C@H]3C(=O)OCC3=CC[C@@H]12 [DRIMENIN] | 200 | > 1000 | > 1000 |

From ChEMBL document CHEMBL1148169, “Bioactive and other sesquiterpenoids from Porella cordeana” (1993)
